Experiments:
Nucleic Acid = assay: DNA alkylation ability was determined; type: functional; details: Bos taurus
Procedure, shortened: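 Bulk alkylation of calf thymus DNA. Drug (0.004 mmol) in DMSO was added, sealed and degassed under argon. The mix was reduced by H2 purge over Pd/C until colourless, argon-purged, then held at 30 °C for 24 h. After catalyst removal, DNA was ethanol/ammonium acetate precipitated at −20 °C for 16 h, pelleted, redissolved and reprecipitated.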

[1] = test system: Panel melanoma (Carcinoma cell lines); assay: Cytotoxic activity against human melanoma cell lines was determined; type: functional; parameters: unit not given here
Procedure, shortened: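 Tested in the NCI In Vitro Cell Line Screening Project, 60 human tumour lines. Cytotoxic read-out is LC50, the concentration giving 50% cell kill.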

[2] = test system: Panel melanoma (Carcinoma cell lines); assay: Cytostatic activity against human melanoma cell lines was determined; type: functional
Procedure, shortened: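 Tested in the NCI In Vitro Cell Line Screening Project, 60 human tumour lines. Cytostatic read-outs are GI50 (50% growth inhibition) and TGI (total growth inhibition).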

[3] = target: NAD(P)H dehydrogenase [quinone] 1 (Homo sapiens) (UniProt P15559); assay: Substrate specificity for human DT-diaphorase was determined
Sequence of NAD(P)H dehydrogenase [quinone] 1 (Homo sapiens) (P15559 whole entry): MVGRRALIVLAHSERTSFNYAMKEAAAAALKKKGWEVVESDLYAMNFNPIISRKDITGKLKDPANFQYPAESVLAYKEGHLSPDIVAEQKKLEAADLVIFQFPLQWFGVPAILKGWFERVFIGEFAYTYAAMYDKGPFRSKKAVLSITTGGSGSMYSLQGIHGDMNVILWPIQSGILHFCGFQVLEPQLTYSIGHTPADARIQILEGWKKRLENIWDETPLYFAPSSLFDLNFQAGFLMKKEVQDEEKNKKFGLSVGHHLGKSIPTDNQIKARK

| SMILES | DNA alkylation (Nucleic Acid) [%] | LC50 [1] | log GI50 range [2] | log TGI range [2] | k cat/Km [3] [M⁻¹ s⁻¹] |
| --- | --- | --- | --- | --- | --- |
| CCC(=O)NC1CCn2c1nc1c2C(=O)C(C)=C(N2CC2)C1=O (stereo not given) | 0 |  |  |  |  |
| CC1=C(N2CC2)C(=O)c2nc3n(c2C1=O)CCC3NC(=O)c1cccnc1 (stereo not given) | 20 |  |  |  |  |
| CC1=C(N2CC2)C(=O)c2nc3n(c2C1=O)CCC3N (stereo not given) | 100 |  |  |  |  |
| CC1=C(N2CC2)C(=O)c2nc3n(c2C1=O)CCC3NC(=O)c1ccncc1 (stereo not given) | 79 | 2.35 | 1.96 | 2.5 | 0.00033 |
| CC1=C(N2CC2)C(=O)c2nc3n(c2C1=O)CC[C@@H]3NC(=O)[C@H](N)Cc1ccccc1 |  | 4 | 1.69 | 4 |  |
| CC1=C(N2CC2)C(=O)c2nc3n(c2C1=O)CC[C@@H]3NC(=O)[C@@H](Cc1ccccc1)NC(=O)[C@H](N)Cc1ccccc1 |  | 4 | 2.42 | 4 |  |
| CC1=C(N2CC2)C(=O)c2nc3n(c2C1=O)CC[C@@H]3NC(=O)C1CCCN1 (stereo not given in full) |  | 2.27 | 3.34 | 2.8 |  |
| CC1=C(N2CC2)C(=O)c2nc3n(c2C1=O)CCC3NC(=O)Cc1ccncc1 (stereo not given) | 35 |  |  |  |  |
| CCCCC(=O)NC1CCn2c1nc1c2C(=O)C(C)=C(N2CC2)C1=O (stereo not given) | 9 |  |  |  |  |
| CC1=C(N2CC2)C(=O)c2nc3n(c2C1=O)CCC3NC(=O)c1ccnc2ccccc12 (stereo not given) | 10 |  |  |  |  |

— ChEMBL document CHEMBL1139442, “Pyrrolobenzimidazoles linked to heterocycles and peptides. Design of DNA base pair specific phosphate hydrolyzing agents and novel cytotoxic agents” (2004)
